Laboratory results published in ChEMBL document CHEMBL3864121, “Development of ebsulfur analogues as potent antibacterials against methicillin-resistant Staphylococcus aureus” (Bioorg Med Chem, 2016).
In brackets after ≈: the same amount, converted by molar mass.

Assays:
Assay type in all cases: functional
[1] = tested on: Staphylococcus aureus; experiment: Antibacterial activity against methicillin-resistant Staphylococcus aureus 2 measured after overnight incubation by broth double-dilution method
Procedure, shortened: (§1)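 MIC by broth double-dilution in liquid Mueller-Hinton medium. Values are reported in µg/mL.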

[2] = tested on: Staphylococcus aureus; experiment: Antibacterial activity against methicillin-resistant Staphylococcus aureus C19 measured after overnight incubation by broth double-dilution method; procedure, shortened: as §1
[3] = tested on: Staphylococcus aureus; experiment: Antibacterial activity against methicillin-resistant Staphylococcus aureus USA100 measured after overnight incubation by broth double-dilution method; procedure, shortened: as §1
[4] = tested on: Enterococcus faecium; experiment: Antibacterial activity against Enterococcus faecium BM4105-RF measured after overnight incubation by broth double-dilution method; procedure, shortened: as §1
[5] = tested on: Staphylococcus aureus; experiment: Antibacterial activity against methicillin-resistant Staphylococcus aureus C2 measured after overnight incubation by broth double-dilution method; procedure, shortened: as §1
[6] = tested on: Staphylococcus aureus; experiment: Antibacterial activity against methicillin-resistant Staphylococcus aureus S17 measured after overnight incubation by broth double-dilution method; procedure, shortened: as §1
[7] = tested on: Staphylococcus aureus; experiment: Antibacterial activity against methicillin-resistant Staphylococcus aureus ATCC 33591 measured after overnight incubation by broth double-dilution method; procedure, shortened: as §1
[8] = tested on: Staphylococcus aureus; experiment: Antibacterial activity against methicillin-resistant Staphylococcus aureus S22 measured after overnight incubation by broth double-dilution method; procedure, shortened: as §1
[9] = tested on: Staphylococcus aureus; experiment: Antibacterial activity against methicillin-resistant Staphylococcus aureus S24 measured after overnight incubation by broth double-dilution method; procedure, shortened: as §1
[10] = tested on: Staphylococcus aureus; experiment: Antibacterial activity against methicillin-resistant Staphylococcus aureus NRS77 measured after overnight incubation by broth double-dilution method; procedure, shortened: as §1
[11] = tested on: Listeria monocytogenes; experiment: Antibacterial activity against Listeria monocytogenes ATCC 19115 measured after overnight incubation by broth double-dilution method
Procedure, shortened: (§2)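 MIC by broth double-dilution in Mueller-Hinton medium. Re-testing at the time-kill inoculum used 1×10^6 CFU/mL.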

[12] = tested on: Staphylococcus aureus; experiment: Antibacterial activity against methicillin-resistant Staphylococcus aureus 1 measured after overnight incubation by broth double-dilution method; procedure, shortened: as §1
[13] = tested on: Staphylococcus aureus; experiment: Antibacterial activity against methicillin-sensitive Staphylococcus aureus ATCC 25923 measured after overnight incubation by broth double-dilution method; procedure, shortened: as §1
[14] = tested on: Mycolicibacterium smegmatis; experiment: Antibacterial activity against Mycobacterium smegmatis MC2-155 measured after overnight incubation by broth double-dilution method; settings: str. MC2 155; procedure, shortened: as §1
[15] = tested on: Staphylococcus aureus; experiment: Antibacterial activity against methicillin-resistant Staphylococcus aureus S14 measured after overnight incubation by broth double-dilution method; procedure, shortened: as §1
[16] = tested on: Staphylococcus aureus; experiment: Antibacterial activity against methicillin-resistant Staphylococcus aureus C1 measured after overnight incubation by broth double-dilution method; procedure, shortened: as §1
[17] = tested on: Staphylococcus aureus; experiment: Antibacterial activity against methicillin-resistant Staphylococcus aureus G1 measured after overnight incubation by broth double-dilution method; procedure, shortened: as §1
[18] = tested on: Staphylococcus epidermidis; experiment: Antibacterial activity against Staphylococcus epidermidis ATCC 35984 measured after overnight incubation by broth double-dilution method; settings: RP62A; procedure, shortened: as §2
[19] = tested on: Staphylococcus aureus; experiment: Antibacterial activity against methicillin-resistant Staphylococcus aureus NRS51 measured after overnight incubation by broth double-dilution method; procedure, shortened: as §1
[20] = tested on: Staphylococcus aureus; experiment: Antibacterial activity against methicillin-resistant Staphylococcus aureus G12 measured after overnight incubation by broth double-dilution method; procedure, shortened: as §1
[21] = tested on: Staphylococcus aureus; experiment: Antibacterial activity against methicillin-resistant Staphylococcus aureus USA300 measured after overnight incubation by broth double-dilution method; procedure, shortened: as §1
[22] = tested on: Staphylococcus aureus; experiment: Antibacterial activity against methicillin-resistant Staphylococcus aureus USA200 measured after overnight incubation by broth double-dilution method; procedure, shortened: as §1
[23] = tested on: Staphylococcus aureus; experiment: Antibacterial activity against methicillin-resistant Staphylococcus aureus G14 measured after overnight incubation by broth double-dilution method; procedure, shortened: as §1
[24] = tested on: Enterococcus faecalis; experiment: Antibacterial activity against Enterococcus faecalis ATCC 49533 measured after overnight incubation by broth double-dilution method; procedure, shortened: as §2
[25] = tested on: Staphylococcus aureus; experiment: Antibacterial activity against methicillin-resistant Staphylococcus aureus C7 measured after overnight incubation by broth double-dilution method; procedure, shortened: as §1
[26] = tested on: Enterococcus; experiment: Antibacterial activity against Vancomycin-resistant Enterococcus measured after overnight incubation by broth double-dilution method; procedure, shortened: as §1
[27] = tested on: Staphylococcus aureus; experiment: Antibacterial activity against methicillin-sensitive Staphylococcus aureus ATCC 29213 measured after overnight incubation by broth double-dilution method; procedure, shortened: as §1
[28] = tested on: Staphylococcus aureus; experiment: Antibacterial activity against methicillin-resistant Staphylococcus aureus G6 measured after overnight incubation by broth double-dilution method; procedure, shortened: as §1
[29] = tested on: Staphylococcus aureus; experiment: Antibacterial activity against methicillin-resistant Staphylococcus aureus BRS3 measured after overnight incubation by broth double-dilution method; procedure, shortened: as §1
[30] = tested on: Staphylococcus aureus; experiment: Antibacterial activity against methicillin-resistant Staphylococcus aureus C16 measured after overnight incubation by broth double-dilution method; procedure, shortened: as §1
[31] = tested on: Staphylococcus aureus; experiment: Antibacterial activity against methicillin-resistant Staphylococcus aureus NRS4 measured after overnight incubation by broth double-dilution method; procedure, shortened: as §1
[32] = tested on: Enterococcus faecalis; experiment: Antibacterial activity against Enterococcus faecalis ATCC 29212 measured after overnight incubation by broth double-dilution method; procedure, shortened: as §2
[33] = tested on: Staphylococcus aureus; experiment: Antibacterial activity against methicillin-sensitive Staphylococcus aureus ATCC 6538 measured after overnight incubation by broth double-dilution method; procedure, shortened: as §1
[34] = tested on: Staphylococcus aureus; experiment: Antibacterial activity against methicillin-resistant Staphylococcus aureus C14 measured after overnight incubation by broth double-dilution method; procedure, shortened: as §1
[35] = tested on: Staphylococcus aureus; experiment: Antibacterial activity against methicillin-resistant Staphylococcus aureus USA600 measured after overnight incubation by broth double-dilution method; procedure, shortened: as §1

Row | Structure (SMILES) | MIC [1] [µg/mL] | MIC [4] [µg/mL] | MIC [6] [µg/mL] | MIC [7] [µg/mL] | MIC [8] [µg/mL] | MIC [9] [µg/mL] | MIC [10] [µg/mL] | MIC [11] [µg/mL] | MIC [13] [µg/mL] | MIC [14] [µg/mL] | MIC [15] [µg/mL] | MIC [18] [µg/mL] | MIC [20] [µg/mL] | MIC [21] [µg/mL] | MIC [22] [µg/mL] | MIC [23] [µg/mL] | MIC [24] [µg/mL] | MIC [25] [µg/mL] | MIC [26] [µg/mL] | MIC [27] [µg/mL] | other results
1 | C#Cc1ccc(-n2sc3ccccc3c2=O)cc1 | 2 (≈ 7.96 µM) | 7.8 (≈ 31 µM) | 3.9 (≈ 15.5 µM) | 1 (≈ 3.98 µM) | 2 (≈ 7.96 µM) | 2 (≈ 7.96 µM) | 3.9 (≈ 15.5 µM) | 3.9 (≈ 15.5 µM) | 3.9 (≈ 15.5 µM) | 3.9 (≈ 15.5 µM) | 0.5 (≈ 1.99 µM) | 2 (≈ 7.96 µM) | 3.9 (≈ 15.5 µM) | 3.9 (≈ 15.5 µM) | 3.9 (≈ 15.5 µM) | 3.9 (≈ 15.5 µM) | < 125 | 2 (≈ 7.96 µM) | 2 (≈ 7.96 µM) | 1 (≈ 3.98 µM) | MIC [2]: 2 µg/mL (≈ 7.96 µM); MIC [3]: 2 µg/mL (≈ 7.96 µM); MIC [5]: 2 µg/mL (≈ 7.96 µM); MIC [12]: 3.9 µg/mL (≈ 15.5 µM); MIC [16]: 2 µg/mL (≈ 7.96 µM); MIC [17]: 2 µg/mL (≈ 7.96 µM); MIC [19]: 3.9 µg/mL (≈ 15.5 µM)
2 | CC(C)(C)n1sc2ccccc2c1=O | 15.6 (≈ 75.3 µM) | 7.8 (≈ 37.6 µM) | 15.6 (≈ 75.3 µM) | 3.9 (≈ 18.8 µM) | 15.6 (≈ 75.3 µM) | 15.6 (≈ 75.3 µM) | 15.6 (≈ 75.3 µM) | 3.9 (≈ 18.8 µM) | 15.6 (≈ 75.3 µM) | 3.9 (≈ 18.8 µM) | 2 (≈ 9.65 µM) | 15.6 (≈ 75.3 µM) | 15.6 (≈ 75.3 µM) | 15.6 (≈ 75.3 µM) | 15.6 (≈ 75.3 µM) | 15.6 (≈ 75.3 µM) | 125 (≈ 603 µM) | 15.6 (≈ 75.3 µM) | 3.9 (≈ 18.8 µM) | 15.6 (≈ 75.3 µM) | MIC [28]: 15.6 µg/mL (≈ 75.3 µM); MIC [3]: 15.6 µg/mL (≈ 75.3 µM); MIC [29]: 15.6 µg/mL (≈ 75.3 µM); MIC [30]: 15.6 µg/mL (≈ 75.3 µM); MIC [31]: 15.6 µg/mL (≈ 75.3 µM); MIC [32]: 15.6 µg/mL (≈ 75.3 µM); MIC [33]: 15.6 µg/mL (≈ 75.3 µM); MIC [34]: 15.6 µg/mL (≈ 75.3 µM); MIC [35]: 15.6 µg/mL (≈ 75.3 µM)
3 | O=c1c2ccccc2sn1-c1ccc(Br)cc1 | 2 (≈ 6.53 µM) | 7.8 (≈ 25.5 µM) | 3.9 (≈ 12.7 µM) | 0.5 (≈ 1.63 µM) | 2 (≈ 6.53 µM) | 2 (≈ 6.53 µM) | 2 (≈ 6.53 µM) | 2 (≈ 6.53 µM) | 2 (≈ 6.53 µM) | 0.5 (≈ 1.63 µM) | ≤ 0.25 | 2 (≈ 6.53 µM) | 2 (≈ 6.53 µM) | 3.9 (≈ 12.7 µM) | 3.9 (≈ 12.7 µM) | 2 (≈ 6.53 µM) | 15.6 (≈ 50.9 µM) | 1 (≈ 3.27 µM) | 2 (≈ 6.53 µM) | 2 (≈ 6.53 µM) | MIC [2]: 2 µg/mL (≈ 6.53 µM); MIC [28]: 3.9 µg/mL (≈ 12.7 µM); MIC [5]: 2 µg/mL (≈ 6.53 µM); MIC [29]: 3.9 µg/mL (≈ 12.7 µM); MIC [30]: 3.9 µg/mL (≈ 12.7 µM); MIC [31]: 3.9 µg/mL (≈ 12.7 µM); MIC [12]: 3.9 µg/mL (≈ 12.7 µM); MIC [16]: 2 µg/mL (≈ 6.53 µM); MIC [17]: 2 µg/mL (≈ 6.53 µM); MIC [33]: 2 µg/mL (≈ 6.53 µM); MIC [19]: 2 µg/mL (≈ 6.53 µM); MIC [34]: 3.9 µg/mL (≈ 12.7 µM); MIC [35]: 3.9 µg/mL (≈ 12.7 µM)
